Laboratory results from ChEMBL document CHEMBL5674867, “The SUV39H1 inhibitor chaetocin induces differentiation and shows synergistic cytotoxicity with other epigenetic drugs in acute myeloid leukemia cells” (Blood Cancer J, 2015).
Active and inactive are the calls of the source. The rule behind the calls is not given here.

Columns and labels:
U-937 [1] = test: Induction of myeloid differentiation in human U-937 cells at 0.5 uM measured after 12 hrs by Liu's staining method; assay type: functional, cell-based
Procedure, shortened: (§1)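 Cells treated for 12 h, spun onto slides by cytospin, stained with Liu's reagent A for 1 min and then reagent B for 2.5 min. Morphology read by light microscopy. KG-1a was grown in IMDM with 15% FBS; HL-60 and U937 in RPMI with 10% FBS.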

HL-60 [2] = test: Induction of myeloid differentiation in human HL-60 cells at 0.5 uM measured after 12 hrs by Liu's staining method; assay type: functional, cell-based; procedure, shortened: as §1
KG-1a [3] = test: Induction of myeloid differentiation in human KG-1a cells at 0.5 uM measured after 12 hrs by Liu's staining method; assay type: functional, cell-based; procedure, shortened: as §1
HL-60 [4] = test: Cytotoxicity against human HL-60 cells at 20 nM assessed as decrease in cell viability in combination with 0.5 uM SAHA measured after 24 hrs by MTT assay; assay type: functional
KG-1a [5] = test: Cytotoxicity against human KG-1a cells at 20 nM assessed as decrease in cell viability in combination with 0.5 uM SAHA measured after 24 hrs by MTT assay; assay type: functional
U-937 [6] = test: Cytotoxicity against human U-937 cells at 20 nM assessed as decrease in cell viability in combination with 0.5 uM SAHA measured after 24 hrs by MTT assay; assay type: functional
U-937 [7] = test: Cytotoxicity against human U-937 cells assessed as decrease in cell viability measured after 24 hrs by MTT assay; assay type: functional, cell-based; conditions: U-937, 24 h
Procedure, shortened: (§2)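 MTT viability read 24 h after exposure over a low concentration range (0–25 μM for one inhibitor, 0–100 for the other as printed). IC50 was derived for each line. Culture: HL-60 and U937 in RPMI + 10% FBS, KG-1a in IMDM + 15% FBS.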

HL-60 [8] = test: Cytotoxicity against human HL-60 cells assessed as decrease in cell viability measured after 24 hrs by MTT assay; assay type: functional, cell-based; conditions: HL-60, 24 h; procedure, shortened: as §2
KG-1a [9] = test: Cytotoxicity against human KG-1a cells assessed as decrease in cell viability measured after 48 hrs by MTT assay; assay type: functional, cell-based
KG-1a [10] = test: Cytotoxicity against human KG-1a cells assessed as decrease in cell viability measured after 24 hrs by MTT assay; assay type: functional, cell-based; procedure, shortened: as §2
KG-1a [11] = test: Induction of myeloid differentiation in human KG-1a cells at 20 uM assessed as increase in CD11b mRNA expression measured after 48 hrs by RT-PCR assay; assay type: functional, cell-based
Procedure, shortened: (§3)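 Cells exposed for 48 h (KG-1a in IMDM/15% FBS; HL-60 and U937 in RPMI/10% FBS). Total RNA extracted, 1 µg reverse transcribed, CD11b quantified by SYBR green real-time PCR normalised to actin. Cycling was 30 cycles of 95 °C, 60 °C and 72 °C, 45 s each. Mean ± s.e. of three independent experiments, compared with untreated control.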

HL-60 [12] = test: Cytotoxicity against human HL-60 cells assessed as decrease in cell viability measured after 48 hrs by MTT assay; assay type: functional, cell-based; conditions: HL-60, 48 h
U-937 [13] = test: Cytotoxicity against human U-937 cells assessed as decrease in cell viability measured after 48 hrs by MTT assay; assay type: functional, cell-based; conditions: U-937, 48 h
HL-60 [14] = test: Induction of myeloid differentiation in human HL-60 cells at 20 uM assessed as increase in CD11b mRNA expression measured after 48 hrs by RT-PCR assay; assay type: functional, cell-based; procedure, shortened: as §3
U-937 [15] = test: Induction of myeloid differentiation in human U-937 cells at 20 uM assessed as increase in CD11b mRNA expression measured after 48 hrs by RT-PCR assay; assay type: functional, cell-based; procedure, shortened: as §3

| SMILES | Activity (U-937 [1]) | Activity (HL-60 [2]) | Activity (KG-1a [3]) | Activity (HL-60 [4]) [%] | Activity (KG-1a [5]) [%] | Activity (U-937 [6]) [%] | IC50 (U-937 [7]) [µM] | IC50 (HL-60 [8]) [µM] | IC50 (KG-1a [9]) [µM] | IC50 (KG-1a [10]) [µM] | Activity (KG-1a [11]) | IC50 (HL-60 [12]) [µM] | IC50 (U-937 [13]) [µM] | Activity (HL-60 [14]) | Activity (U-937 [15]) |
| --- | --- | --- | --- | --- | --- | --- | --- | --- | --- | --- | --- | --- | --- | --- | --- |
| O=C(CCCCCCC(=O)Nc1ccccc1)NO | Active | Active | Active |  |  |  |  |  |  |  |  |  |  |  |  |
| CN1C(=O)[C@@]23C[C@]4([C@]56C[C@@]78SS[C@@](CO)(C(=O)N7[C@H]5Nc5ccccc56)N(C)C8=O)c5ccccc5N[C@@H]4N2C(=O)[C@]1(CO)SS3.O=C(CCCCCCC(=O)Nc1ccccc1)NO |  |  |  | 40 | 40 | 20 |  |  |  |  |  |  |  |  |  |
| COc1cc2c(NC3CCN(C(C)C)CC3)nc(C3CCCCC3)nc2cc1OCCCN1CCCC1 |  |  |  |  |  |  | 21.4 | 27.4 | 22.4 | 26.5 | inactive | 23.8 | 19.7 | inactive | inactive |
| CN1C(=O)[C@@]23C[C@]4([C@]56C[C@@]78SS[C@@](CO)(C(=O)N7[C@H]5Nc5ccccc56)N(C)C8=O)c5ccccc5N[C@@H]4N2C(=O)[C@]1(CO)SS3 [CHAETOCIN] |  |  |  | 40 | 40 | 20 | 9.6e-05 | 0.000153 | 9.5e-05 | 0.000103 |  | 0.000127 | 8.2e-05 |  |  |
